# According to ChEMBL document CHEMBL1177643, “Synthesis, DNA-binding ability and anticancer activity of benzothiazole/benzoxazole-pyrrolo[2,1-c][1,4]benzodiazepine conjugates” (Bioorg Med Chem, 2010):
# Several values for one entry are separate records, joined by “and”; a condition that tells them apart may be missing. Identical values can stand only once.
# Assays:
# [1] = test system: A-375; assay: Induction of apoptosis in human A375 cells at 2 uM; assay type: functional, cell-based
# Procedure, shortened: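 A375 melanoma cells (5 × 10⁵ per 60 mm dish) grown 24 h, then exposed to 2 μM compound (final) for 24 h; DMSO-treated cells as control. Cells harvested with trypsin–EDTA, fixed in ice-cold 70% ethanol, treated with RNase A, and stained with propidium iodide. DNA content of 20,000 events read by flow cytometry; sub-G1 (G0) area taken as apoptotic.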
# [2] = test system: A-375; assay: Cell cycle arrest in human A375 cells assessed as accumulation at S phase at 0.5 uM after 24 hrs using propidium iodide staining by flow cytometry; assay type: functional
# Procedure, shortened: (§1)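 A375 cells (5×10^5) grown 24 h, then exposed to compound 24 h (DMSO control). Trypsin–EDTA harvest, fixed in ice-cold 70% ethanol at 4 °C 30 min, RNase A 37 °C 30 min, propidium iodide staining. DNA content measured by flow cytometry on 20,000 events, gated as sub-G1/G0, G1, S and G2/M.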
# [3] = test system: A-375; assay: Cell cycle arrest in human A375 cells assessed as accumulation at G2/M phase at 0.5 uM after 24 hrs using propidium iodide staining by flow cytometry; assay type: functional; procedure, shortened: as §1
# [4] = test system: A-375; assay: Cell cycle arrest in human A375 cells assessed as accumulation at G0/G1 phase at 0.5 uM after 24 hrs using propidium iodide staining by flow cytometry; assay type: functional; procedure, shortened: as §1
# [5] = test system: A-375; assay: Cell cycle arrest in human A375 cells assessed as accumulation at G0 phase at 1 uM after 24 hrs using propidium iodide staining by flow cytometry; assay type: functional; procedure, shortened: as §1
# [6] = test system: A-375; assay: Cell cycle arrest in human A375 cells assessed as accumulation at S phase at 1 uM after 24 hrs using propidium iodide staining by flow cytometry; assay type: functional; procedure, shortened: as §1
# [7] = test system: A-375; assay: Cell cycle arrest in human A375 cells assessed as accumulation at sub-G0 phase at 0.5 uM after 24 hrs using propidium iodide staining by flow cytometry; assay type: functional; procedure, shortened: as §1
# [8] = test system: HT-29; assay: Antitumor activity against human HT-29 cells xenografted in SCID mouse assessed as reduction tumor volume at 15 mg/kg, ip measured on day 1; assay type: functional; conditions: route intraperitoneal
# Procedure, shortened: (§2)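 HT29 xenografts in scid mice; dosing ip on days 1, 5 and 9 (q4d), 5 or 10 mg/kg per dose (total 15 or 30 mg/kg); vehicle control group. Tumour volume, body weight and toxicity followed for 35 days. Relative tumour volume = volume on given day / volume on day 1; T/C = mean RTV treated / mean RTV control.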
# [9] = test system: HT-29; assay: Antitumor activity against human HT-29 cells xenografted in SCID mouse assessed as reduction tumor volume at 30 mg/kg, ip measured on day 5; assay type: functional; conditions: route intraperitoneal; procedure, shortened: as §2
# [10] = test system: HT-29; assay: Antitumor activity against human HT-29 cells xenografted in SCID mouse assessed as reduction tumor volume at 15 mg/kg, ip measured on day 9; assay type: functional; conditions: route intraperitoneal; procedure, shortened: as §2
# [11] = test system: HT-29; assay: Antitumor activity against human HT-29 cells xenografted in SCID mouse assessed as reduction tumor volume at 30 mg/kg, ip measured on day 9; assay type: functional; conditions: route intraperitoneal; procedure, shortened: as §2
# [12] = test system: HT-29; assay: Antitumor activity against human HT-29 cells xenografted in SCID mouse assessed as reduction tumor volume at 15 mg/kg, ip measured on day 14; assay type: functional; conditions: route intraperitoneal; procedure, shortened: as §2
# [13] = test system: HT-29; assay: Antitumor activity against human HT-29 cells xenografted in SCID mouse assessed as reduction tumor volume at 30 mg/kg, ip measured on day 14; assay type: functional; conditions: route intraperitoneal; procedure, shortened: as §2
# [14] = test system: HT-29; assay: Antitumor activity against human HT-29 cells xenografted in SCID mouse assessed as reduction tumor volume at 15 mg/kg, ip measured on day 17; assay type: functional; conditions: route intraperitoneal; procedure, shortened: as §2
# [15] = test system: HT-29; assay: Antitumor activity against human HT-29 cells xenografted in SCID mouse assessed as reduction tumor volume at 15 mg/kg, ip measured on day 21; assay type: functional; conditions: route intraperitoneal; procedure, shortened: as §2
# [16] = test system: HT-29; assay: Antitumor activity against human HT-29 cells xenografted in SCID mouse assessed as reduction tumor volume at 30 mg/kg, ip measured on day 21; assay type: functional; conditions: route intraperitoneal; procedure, shortened: as §2
# [17] = test system: HT-29; assay: Antitumor activity against human HT-29 cells xenografted in SCID mouse assessed as reduction tumor volume at 30 mg/kg, ip measured on day 25; assay type: functional; conditions: route intraperitoneal; procedure, shortened: as §2
# [18] = test system: HT-29; assay: Antitumor activity against human HT-29 cells xenografted in SCID mouse assessed as reduction tumor volume at 30 mg/kg, ip measured on day 28; assay type: functional; conditions: route intraperitoneal; procedure, shortened: as §2
# [19] = test system: HT-29; assay: Antitumor activity against human HT-29 cells xenografted in SCID mouse assessed as reduction tumor volume at 30 mg/kg, ip measured on day 32; assay type: functional; conditions: route intraperitoneal; procedure, shortened: as §2
# [20] = test system: HT-29; assay: Antitumor activity against human HT-29 cells xenografted in SCID mouse assessed as reduction tumor volume at 15 mg/kg, ip measured on day 35; assay type: functional; conditions: route intraperitoneal; procedure, shortened: as §2
# [21] = test system: HT-29; assay: Antitumor activity against human HT-29 cells xenografted in SCID mouse assessed as reduction tumor volume at 30 mg/kg, ip measured on day 35; assay type: functional; conditions: route intraperitoneal; procedure, shortened: as §2
# [22] = test system: Mus musculus; assay: Toxicity in SCID mouse assessed as weight loss at 15 mg/kg, ip; assay type: organism-based; design: dose 15 mg/kg, route intraperitoneal; conditions: in vivo
# Procedure, shortened: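 HT29 xenograft-bearing scid mice dosed ip at 5 or 10 mg/kg on days 1, 5 and 9 (q4d), totalling 15 or 30 mg/kg. Vehicle-treated control group. Body weight, survival and signs of overt toxicity were recorded over the 35-day study.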
smiles,measurement,setting,value
COc1cc(-c2nc3ccccc3s2)ccc1OCCCCCOc1cc2c(cc1OC)C(=O)N1CCC[C@H]1C=N2,Activity,[1],Dose-dependent effect
same,Activity,[2],64.95%
same,Activity,[3],15.96%
same,Activity,[4],67.08%
same,Activity,[5],2.7%
same,Activity,[6],15.42%
same,Activity,[7],2.13%
same,T/C,[8],1%
same,T/C,[9],0.85%
same,T/C,[10],0.49%
same,T/C,[11],0.78%
same,T/C,[12],0.58% and 0.3%
same,T/C,[13],0.66%
same,T/C,[14],0.65% and 0.28%
same,T/C,[15],0.65% and 0.2%
same,T/C,[16],0.58%
same,T/C,[17],0.67%
same,T/C,[18],0.75%
same,T/C,[19],0.76%
same,T/C,[20],0.82% and 0.14%
same,T/C,[21],0.68%
same,Activity,[22],Non-toxic
